Screens deposited in PubChem by Broad Institute.
Rows were chosen to be rich in hits. Some 4.4% of all compounds tested hit in one or more screens of this group.
HSF1 inh: HSF1 inhibitors in luciferase reporter cells, primary screen, cell-based, NIH3T3, luminescence; activity change, negative = inhibition, % at 7.5 µM (by protocol); actives 0.77% (n = 300,000); AID 2098, 2009; NIH3T3-HGL HSE-luciferase, MG132-induced, luminescence 8 h; active compounds read low;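 active means more than half of replicate wells show activity change below -50%, luminescence cut by over half; inconclusive means some wells, but at most half, below -50%; inactive means no replicate well below -50%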;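 further: luciferase reports HSF-1 transcriptional activity via heat shock element; 0% = median of DMSO wells and -100% = zero luminescence signal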
T cruzi inh: inhibitors of intracellular T. cruzi growth, primary screen, luminescence, NIH3T3 host cells; T. cruzi beta-gal in NIH3T3, 90 h; inhibition, % (concentration not given with the values); actives 1.4% (n = 300,000); AID 1885, 2009;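 active means mean inhibition across valid replicates above about 55%, limit read from the data; inconclusive means mean below that limit but half or more replicates reach it; inactive means mean below it, under half of replicates reach it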;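 further: signal also drops with host cell toxicity which is not excluded here; 0% = plate median of DMSO wells and 100% = zero luminescence signal; higher percent means less beta-gal luminescence so fewer parasites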
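assay system = mouse NIH/3T3 fibroblasts infected with β-gal-expressing T. cruzi Tulahuen C4 | input = 5,000 NIH/3T3 host cells per well | buffer or medium = DMEM plus 2% FBS | timing = 3 h host attachment, then at least 90 h co-culture | measured by = GalScreen luminescence, 60 min | evaluation = luminescence reflecting intracellular parasite burden, expressed as percent inhibition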
HIF activator: HIF pathway transcriptional activators, primary screen, cell-based, U2OS HRE-luciferase, luminescence | U2OS HRE-luciferase reporter; normalized: DMSO 0%, desferrioxamine 100% | activation, % at 7.5 µM (by protocol) | actives 0.32% (n = 300,000) | AID 1910, 2009;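 active means mean activation of at least 10% of the iron chelator positive control signal, with at least half of replicates also reaching 10%; inconclusive means mean and replicate majority disagree about reaching 10%; inactive means mean and most replicates under 10%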
HSF-1 act: HSF-1 activators, primary screen, NIH3T3-HGL cells, MG132 stress, luminescence, single point | NIH3T3-HGL HSF-1 luciferase reporter, 8 h; 100% = twice DMSO control signal | activation, % at 9 µM | actives 1.7% (n = 300,000);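 active means mean replicate activation of at least 50% with a set share of replicates each reaching 50%; inconclusive means only one of those two conditions met; inactive means mean below 50% and too few replicates reaching it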;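 further: 0% = median of the neutral control wells and 100% = twice that signal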
Calb FLC: C. albicans growth inhibition with fluconazole, primary screen, CaCi-2 strain, Alamar Blue fluorescence; actives 0.57% (n = 300,000); growth inhibition, % (test concentration not listed); C. albicans CaCi-2 + fluconazole, 48 h;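 active means growth inhibition above about 58% in most replicates, limit read from the data, passing the limit was not always enough; inconclusive means exactly half the replicates above a set limit; inactive means most replicates below a set limit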;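 further: all wells also contain fluconazole at 8 µg/ml as a sub-toxic cotreatment; 0% = median of DMSO wells and 100% = median of geldanamycin control wells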
* marks the source's active call; other numbers are inactive results.

How did CCC1CCCCN1CCCNC(=O)c1ccc2c(c1)N(Cc1c(F)cccc1Cl)C(=O)CS2 (stereo not given) do in these assays?
HSF1 inh: 3; T cruzi inh: 42; HIF activator: 0; HSF-1 act: -4; Calb FLC: -4

How did O=C(Oc1cccc2ccccc12)C1CC1 do in these assays?
HSF1 inh: 6; T cruzi inh: 7; HIF activator: -25; HSF-1 act: 25; Calb FLC: 29

Results for Cc1cc(C)n2nc(-c3ccsc3-n3c(C)ccc3C)cc2n1 ?
HSF1 inh: -6; T cruzi inh: 55*; HIF activator: 0; HSF-1 act: 4; Calb FLC: -5

What do the screens show for `COc1cccc(CNC(=O)C2CC(=O)N(C3CCCCC3)C2)c1` (stereo not given)?
HSF1 inh: -11; T cruzi inh: -5; HIF activator: 0; HSF-1 act: -2; Calb FLC: -5

How did COc1cccc(NC(=S)N(CCC(C)C)C2CCN(C(C)=O)CC2)c1 do in these assays?
HSF1 inh: -76*; T cruzi inh: 12; HIF activator: 3; HSF-1 act: -82; Calb FLC: -1

Results for O=C(Nc1ccccc1)Nc1snnc1C(=O)Nc1cccc(O)c1 ?
HSF1 inh: -7; T cruzi inh: -3; HIF activator: 1; HSF-1 act: -12; Calb FLC: 40

What do the screens show for `Cc1ccc(C(O)(C(=O)NN(C(=O)c2ccccc2)c2ccccc2)c2ccc(C)cc2)cc1`?
HSF1 inh: 1; T cruzi inh: 7; HIF activator: -1; HSF-1 act: -6; Calb FLC: 10

What do the screens show for `COc1ccc(-c2csc3ncnc(N4CCN(S(=O)(=O)c5cccc(Br)c5)CC4)c23)cc1`?
HSF1 inh: 12; T cruzi inh: 62*; HIF activator: 1; HSF-1 act: 25; Calb FLC: 9

What do the screens show for `CCN(CC)C(=O)CN1C(=O)/C(=C/c2ccccc2)SC1=S`?
HSF1 inh: -57*; T cruzi inh: 49; HIF activator: -1; HSF-1 act: -68; Calb FLC: 9

What do the screens show for `Cc1cc(C)c(C#N)c(SCC(=O)C(C)(C)C)n1`?
HSF1 inh: -1; T cruzi inh: 72*; HSF-1 act: 13; Calb FLC: 18

What do the screens show for `COc1ccc(/C=C/C(=O)Nc2ccccc2C(=O)NCC(c2ccc(OC)cc2)N(C)C)cc1` (stereo not given)?
HSF1 inh: -59*; T cruzi inh: 3; HIF activator: 3; HSF-1 act: -60; Calb FLC: -5

What do the screens show for `COC(CN(C(=O)CCl)C(C(=O)NC1CCCCC1)c1ccc(Cl)cc1)OC` (stereo not given)?
HSF1 inh: 4; T cruzi inh: -13; HIF activator: 63*; HSF-1 act: 8; Calb FLC: 27

Results for CC(=O)c1c(C)nn(CC(=O)NC2CCCN(Cc3ccc(CC(C)C)cc3)C2)c1C (stereo not given) ?
HSF1 inh: 0; T cruzi inh: -12; HIF activator: -1; HSF-1 act: 14; Calb FLC: 17

What do the screens show for `NC(=O)CC(NC(=O)c1ccccc1)c1ccc(NCc2ccccn2)c([N+](=O)[O-])c1` (stereo not given)?
HSF1 inh: -2; T cruzi inh: -32; HIF activator: 0; HSF-1 act: -17; Calb FLC: -2

Results for CSCC[C@H](NC(=O)C1CCN(S(=O)(=O)c2ccccc2)CC1)C(=O)NC1CC1 ?
HSF1 inh: -71*; T cruzi inh: -25; HIF activator: 0; HSF-1 act: -77; Calb FLC: -4

Results for CC1CCCN(CCCN2C(=O)C3C(C(=O)Nc4ccc(Cl)cc4)C4C=CC3(O4)C2C(=O)NC2CCCCC2)C1 (stereo not given) ?
HSF1 inh: 2; T cruzi inh: 15; HIF activator: -1; HSF-1 act: 18; Calb FLC: -8

What do the screens show for `CC(C)N1CCc2c(sc(NC(=O)c3nc4ccccc4s3)c2C(N)=O)C1`?
HSF1 inh: -3; T cruzi inh: 7; HIF activator: 1; HSF-1 act: -5; Calb FLC: 119*

How did CCN1CCc2c(sc(NC(=O)c3ccc4ccccc4c3)c2C(N)=O)C1 do in these assays?
HSF1 inh: -42; T cruzi inh: 62*; HIF activator: 0; HSF-1 act: -53

How did O=C(NC(=O)c1cccc(Cl)c1)OC[C@@H]1CCCN2CCCCC12 (stereo not given in full) do in these assays?
HSF1 inh: -6; T cruzi inh: -12; HIF activator: 0; HSF-1 act: 4; Calb FLC: -10

Results for CCNS(=O)(=O)c1ccc(CCC(=O)NCc2ccc3c(c2)OCO3)cc1 ?
HSF1 inh: 7; T cruzi inh: 7; HIF activator: 0; HSF-1 act: 54*; Calb FLC: -6

How did CN(Cc1ccccc1)Cc1c[nH]c2ccccc12 do in these assays?
HSF1 inh: -3; T cruzi inh: 55*; HIF activator: -1; HSF-1 act: 7; Calb FLC: -10

What do the screens show for `Cc1onc(-c2c(F)cccc2Cl)c1C(=O)c1ccccc1`?
HSF1 inh: -61*; T cruzi inh: 17; HIF activator: -1; HSF-1 act: -71; Calb FLC: 3

How did COC(=O)c1cccc(Cn2cc([N+](=O)[O-])cn2)c1 do in these assays?
HSF1 inh: 3; T cruzi inh: 1; HIF activator: -1; HSF-1 act: 22; Calb FLC: -16

Results for CC(/C=C/c1ccc2c(c1)OCO2)=N/NC(=O)c1ccncc1 ?
HSF1 inh: -71*; T cruzi inh: -8; HIF activator: 0; HSF-1 act: -76; Calb FLC: -6

How did O=[N+]([O-])c1ccc(-c2cn(-c3ccccc3)c(=S)[nH]2)cc1 do in these assays?
HSF1 inh: 17; T cruzi inh: -10; HIF activator: 3; HSF-1 act: 30; Calb FLC: -2

How did O=C(Nc1ccc(Cl)c([N+](=O)[O-])c1)C(Sc1ccccc1)c1ccccc1 (stereo not given) do in these assays?
HSF1 inh: 1; T cruzi inh: 64*; HIF activator: -1; HSF-1 act: -17; Calb FLC: -5

What do the screens show for `CCOCCCN(C(=O)c1snc(C(N)=O)c1N)C(C(=O)NCCC(C)C)c1ccc(F)cc1` (stereo not given)?
HSF1 inh: 26; T cruzi inh: -11; HIF activator: 1; HSF-1 act: 53*; Calb FLC: 10

What do the screens show for `CC(C)(C)CC(=O)NCCc1csc(-c2ccccc2)n1`?
HSF1 inh: 41; T cruzi inh: 61*; HIF activator: 2; HSF-1 act: 63*; Calb FLC: -4

How did O=C(Nc1ccc2c(c1)CCC2)c1ccc(F)cc1 do in these assays?
HSF1 inh: 35; T cruzi inh: 6; HIF activator: -2; HSF-1 act: 42; Calb FLC: 20

Results for CCC(=O)Nc1c(C#N)c2nc3ccccc3nc2n1C1CCCCC1 ?
HSF1 inh: 1; T cruzi inh: 11; HIF activator: -1; HSF-1 act: 13; Calb FLC: -1
